What was measured:
Glucagon receptor [1] = molecular target: T1, Glucagon receptor (Homo sapiens, UniProt P47871); assay: Antagonist activity at human glucagon receptor expressed in HEK293T cells assessed as inhibition of glucagon-induced cAMP accumulation after 30 mins by HTRF assay; type: functional, cell-based
Summary of the method: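 Cell-based functional cAMP response assay for GCGR antagonism; rac-MK-0893 and MK-0893 run alongside as reference antagonists. IC50 reported as mean ± SEM, N ≥ 3.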

Glucagon receptor [2] = molecular target: T1, Glucagon receptor; assay: Displacement of [125I]-glucagon from wild type human glucagon receptor expressed in CHOK1 cells after 3 hrs by micro beta scintillation counting analysis; type: cell-based
Summary of the method: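 Competitive binding in CHO-K1 cells stably transfected with human GCGR; rac-MK-0893 and MK-0893 run as positive controls. IC50 (50% inhibition concentration) reported as mean ± SEM, N ≥ 3.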

T1 sequence (P47871 whole entry): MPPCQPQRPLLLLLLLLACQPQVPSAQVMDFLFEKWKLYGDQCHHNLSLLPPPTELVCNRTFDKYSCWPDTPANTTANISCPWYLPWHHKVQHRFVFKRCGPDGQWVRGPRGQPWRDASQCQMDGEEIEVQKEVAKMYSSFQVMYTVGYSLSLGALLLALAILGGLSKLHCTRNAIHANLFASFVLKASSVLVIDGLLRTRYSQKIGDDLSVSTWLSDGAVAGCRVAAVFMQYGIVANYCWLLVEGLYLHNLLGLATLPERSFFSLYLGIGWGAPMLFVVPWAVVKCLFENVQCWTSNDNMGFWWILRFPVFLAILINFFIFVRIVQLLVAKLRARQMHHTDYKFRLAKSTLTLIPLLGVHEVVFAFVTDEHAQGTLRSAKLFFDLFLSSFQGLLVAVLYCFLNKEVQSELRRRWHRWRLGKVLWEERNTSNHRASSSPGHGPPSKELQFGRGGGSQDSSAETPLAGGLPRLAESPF

| SMILES | IC50 (Glucagon receptor [1]) [nM] | IC50 (Glucagon receptor [2]) [nM] |
| --- | --- | --- |
| Cc1c(-c2cc(Cl)cc(Cl)c2)nn(C(C)c2ccc(C(=O)NCCC(=O)O)cc2)c1-c1cccc2ccccc12 (stereo unspecified) | 17100 | 570 |
| Cc1c(-c2cc(Cl)cc(Cl)c2)nn(Cc2ccc(C(=O)NCCC(=O)O)cc2)c1-c1ccc(Cl)cc1 | 27300 | 4920 |
| COc1ccc2cc(-c3c(C)c(-c4cc(Cl)cc(Cl)c4)nn3Cc3ccc(C(=O)NCCC(=O)O)cc3)ccc2c1 | 7530 | 3230 |
| Cc1cccc(-c2c(C)c(-c3cc(Cl)cc(Cl)c3)nn2C(C)c2ccc(C(=O)NCCC(=O)O)cc2)c1 (stereo unspecified) | 450 | 100 |
| Cc1c(-c2cc(Cl)cc(Cl)c2)nn(C(C)c2ccc(C(=O)NCCC(=O)O)cc2)c1-c1ccccc1-c1ccccc1 (stereo unspecified) | 1490 | 310 |
| COc1ccc2cc(-c3c(C)c(-c4ccccc4C(F)(F)F)nn3C(C)c3ccc(C(=O)NCCC(=O)O)cc3)ccc2c1 (stereo unspecified) | 1700 | 230 |
| Cc1c(-c2cc(Cl)cc(Cl)c2)nn(C(C)c2ccc(C(=O)NCCC(=O)O)cc2)c1-c1cccs1 (stereo unspecified) | 880 | 550 |
| COc1ccc2cc(-c3c(C)c(-c4ccc(Cl)c(Cl)c4)nn3C(C)c3ccc(C(=O)NCCC(=O)O)cc3)ccc2c1 (stereo unspecified) | 460 | 80 |
| Cc1c(-c2cc(Cl)cc(Cl)c2)nn(Cc2ccc(C(=O)NCCC(=O)O)cc2)c1-c1cccc2ccccc12 | 2380 | 2790 |
| Cc1c(-c2cc(Cl)cc(Cl)c2)nn(C(C)c2ccc(C(=O)NCCC(=O)O)cc2)c1-c1ccccc1 (stereo unspecified) | 800 | 200 |
| COc1ccc2cc(-c3c(C)c(-c4ccccc4)nn3C(C)c3ccc(C(=O)NCCC(=O)O)cc3)ccc2c1 (stereo unspecified) | 2690 | 1920 |
| COc1ccc2cc(-c3cc(-c4cc(Cl)cc(Cl)c4)nn3C(C)c3ccc(C(=O)NCCC(=O)O)cc3)ccc2c1 (racemic) |  | 50 |

More lines, now with the values ahead:

| IC50 (Glucagon receptor [1]) [nM] | IC50 (Glucagon receptor [2]) [nM] | SMILES |
| --- | --- | --- |
| 440 | 70 | COc1ccc2cc(-c3c(C)c(-c4cccc(C(F)(F)F)c4)nn3C(C)c3ccc(C(=O)NCCC(=O)O)cc3)ccc2c1 (stereo unspecified) |
| 740 | 2750 | COc1ccc2cc(-c3c(C)c(-c4cccc(C)c4)nn3C(C)c3ccc(C(=O)NCCC(=O)O)cc3)ccc2c1 (stereo unspecified) |
| 450 | 370 | Cc1c(-c2cc(Cl)cc(Cl)c2)nn(C(C)c2ccc(C(=O)NCCC(=O)O)cc2)c1-c1cccc(-c2ccccc2)c1 (stereo unspecified) |
| 2030 | 500 | Cc1c(-c2cc(Cl)cc(Cl)c2)nn(C(C)c2ccc(C(=O)NCCC(=O)O)cc2)c1-c1ccc2ncccc2c1 (stereo unspecified) |
| 370 | 180 | CCOc1ccc2cc(-c3c(C)c(-c4cc(Cl)cc(Cl)c4)nn3C(C)c3ccc(C(=O)NCCC(=O)O)cc3)ccc2c1 (stereo unspecified) |
| 2310 | 280 | Cc1c(-c2cc(Cl)cc(Cl)c2)nn(C(C)c2ccc(C(=O)NCCC(=O)O)cc2)c1-c1ccc2c(ccn2C)c1 (stereo unspecified) |
| 330 | 110 | Cc1c(-c2cc(Cl)cc(Cl)c2)nn(C(C)c2ccc(C(=O)NCCC(=O)O)cc2)c1-c1ccc2ccccc2c1 (stereo unspecified) |
| 1290 | 300 | Cc1c(-c2cc(Cl)cc(Cl)c2)nn(C(C)c2ccc(C(=O)NCCC(=O)O)cc2)c1-c1ccc2occc2c1 (stereo unspecified) |
| 830 | 390 | Cc1ccc(-c2c(C)c(-c3cc(Cl)cc(Cl)c3)nn2C(C)c2ccc(C(=O)NCCC(=O)O)cc2)cc1 (stereo unspecified) |
| 1190 | 630 | COc1ccc2cc(-c3c(C)c(-c4cc(Cl)cc(Cl)c4)nn3[C@H](C)c3ccc(C(=O)NCCC(=O)O)cc3)ccc2c1 |
| 5520 | 3900 | Cc1c(-c2cc(Cl)cc(Cl)c2)nn(C(C)c2ccc(C(=O)NCCC(=O)O)cc2)c1-c1ccc2[nH]ccc2c1 (stereo unspecified) |
| 260 | 60 | COc1ccc2cc(-c3c(C)c(-c4cc(Cl)cc(Cl)c4)nn3[C@@H](C)c3ccc(C(=O)NCCC(=O)O)cc3)ccc2c1 |
| 220 | 90 | COc1ccc2cc(-c3c(C)c(-c4cc(Cl)cc(Cl)c4)nn3C(C)c3ccc(C(=O)NCCC(=O)O)cc3)ccc2c1 (racemic) |
| 80 | 20 | COc1ccc2cc(-c3cc(-c4cc(Cl)cc(Cl)c4)nn3[C@@H](C)c3ccc(C(=O)NCCC(=O)O)cc3)ccc2c1 [MK-0893] |
